Measurements published in ChEMBL document CHEMBL2311332, “Epidithiodiketopiperazine as a pharmacophore for protein lysine methyltransferase G9a inhibitors: reducing cytotoxicity by structural simplification” (Bioorg Med Chem Lett, 2013).
Active and inactive are the calls of the source. No cut-off for these calls is given here.

Tests used:
[1] = target: T1, Histone-lysine N-methyltransferase EHMT2 (Homo sapiens, UniProt Q96KQ7); assay: Inhibition of protein lysine methyltransferase G9a (unknown origin) by ELISA assay
T1 sequence (Q96KQ7 whole entry): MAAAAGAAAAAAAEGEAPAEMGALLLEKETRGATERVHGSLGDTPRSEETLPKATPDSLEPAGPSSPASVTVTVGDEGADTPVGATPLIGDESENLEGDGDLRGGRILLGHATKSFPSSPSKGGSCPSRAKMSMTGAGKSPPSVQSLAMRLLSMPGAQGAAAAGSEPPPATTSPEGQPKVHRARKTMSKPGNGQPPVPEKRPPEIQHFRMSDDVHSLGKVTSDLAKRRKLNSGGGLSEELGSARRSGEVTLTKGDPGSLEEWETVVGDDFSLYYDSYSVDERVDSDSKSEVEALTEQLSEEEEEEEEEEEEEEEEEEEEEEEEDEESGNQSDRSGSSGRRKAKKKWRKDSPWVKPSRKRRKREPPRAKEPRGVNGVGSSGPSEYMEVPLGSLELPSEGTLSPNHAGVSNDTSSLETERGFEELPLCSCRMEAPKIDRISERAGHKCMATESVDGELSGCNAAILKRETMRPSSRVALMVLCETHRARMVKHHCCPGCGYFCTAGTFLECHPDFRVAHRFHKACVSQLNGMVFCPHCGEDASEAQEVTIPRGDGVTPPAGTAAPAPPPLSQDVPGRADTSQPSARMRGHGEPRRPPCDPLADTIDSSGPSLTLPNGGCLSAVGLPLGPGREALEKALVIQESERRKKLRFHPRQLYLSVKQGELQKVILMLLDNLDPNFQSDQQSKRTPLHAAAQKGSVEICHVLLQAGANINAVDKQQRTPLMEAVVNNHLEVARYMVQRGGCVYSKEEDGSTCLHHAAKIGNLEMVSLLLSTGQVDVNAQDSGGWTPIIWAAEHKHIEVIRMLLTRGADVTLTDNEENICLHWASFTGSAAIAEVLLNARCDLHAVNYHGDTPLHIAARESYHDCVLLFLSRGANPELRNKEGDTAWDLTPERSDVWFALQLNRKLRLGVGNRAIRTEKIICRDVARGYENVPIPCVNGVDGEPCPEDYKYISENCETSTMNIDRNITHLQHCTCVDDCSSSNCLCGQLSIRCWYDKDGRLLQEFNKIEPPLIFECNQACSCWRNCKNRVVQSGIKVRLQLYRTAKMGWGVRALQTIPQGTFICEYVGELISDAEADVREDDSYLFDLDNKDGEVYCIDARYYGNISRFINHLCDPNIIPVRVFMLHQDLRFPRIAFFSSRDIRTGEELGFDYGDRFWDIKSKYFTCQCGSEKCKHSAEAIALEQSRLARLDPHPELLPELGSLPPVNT

[2] = target: T1, Histone-lysine N-methyltransferase EHMT2; assay: Inhibition of protein lysine methyltransferase G9a (unknown origin) by modified ELISA assay
HL-60 = assay: Cytotoxicity against human HL60 cells at 3 to 30 uM after 4 hrs by Alamar Blue assay; assay type: cell-based; settings: hl-60, 4 h
Summary of the method: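 HL-60 cells were exposed to the derivatives for 4 h. Cell viability was then read by alamarBlue.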

[3] = target: Thioredoxin reductase (Homo sapiens) (UniProt Q16881+Q9NNW7+Q86VQ6); assay: Inhibition of thioredoxin reductase (unknown origin) assessed as reduction of DTNB at 10 uM; assay type: protein assay

SMILES | IC50 [1] [µM] | IC50 [2] [µM] | Activity (HL-60) | inhibition [3]
CN1C(=O)[C@H]2C[C@]3([C@]45C[C@@H]6C(=O)N(C)[C@H](CO)C(=O)N6[C@H]4Nc4ccccc45)c4ccccc4N[C@@H]3N2C(=O)[C@H]1CO | > 50 | > 100 | – | –
CN1C(=O)[C@]23C[C@@]4([C@@]56C[C@]78SS[C@](CO)(C(=O)N7[C@@H]5Nc5ccccc56)N(C)C8=O)c5ccccc5N[C@H]4N2C(=O)[C@@]1(CO)SS3 | – | 6.4 | – | –
CN1C(=O)[C@@]23C[C@@H]4c5ccccc5N[C@@H]4N2C(=O)[C@@]1(CO[Si](C)(C)C(C)(C)C)SS3 | – | 3.3 | – | –
CN1C(=O)[C@]23C[C@H]4c5ccccc5N[C@H]4N2C(=O)[C@]1(CO[Si](C)(C)C(C)(C)C)SS3 | – | 23.5 | – | –
CN1C(=O)[C@@]23C[C@]4([C@]56C[C@@]78S[C@](CO)(C(=O)N7[C@H]5Nc5ccccc56)N(C)C8=O)c5ccccc5N[C@@H]4N2C(=O)[C@@]1(CO)S3 | – | > 100 | – | –
CN1C(=O)[C@@]2(S)C[C@]3([C@]45C[C@]6(S)C(=O)N(C)[C@](S)(CO)C(=O)N6[C@H]4Nc4ccccc45)c4ccccc4N[C@@H]3N2C(=O)[C@@]1(S)CO | – | 27.1 | – | –
CN1C(=O)[C@@]23C[C@]4([C@]56C[C@@]78SS[C@](CO[Si](C)(C)C(C)(C)C)(C(=O)N7[C@H]5Nc5ccccc56)N(C)C8=O)c5ccccc5N[C@@H]4N2C(=O)[C@@]1(CO[Si](C)(C)C(C)(C)C)SS3 | – | 7.2 | – | –
CN1C(=O)[C@@H]2C[C@@]3([C@@]45C[C@H]6C(=O)N(C)[C@@H](CO)C(=O)N6[C@@H]4Nc4ccccc45)c4ccccc4N[C@H]3N2C(=O)[C@@H]1CO | – | > 100 | – | –
CN1C(=O)C2(S)CCCN2C(=O)C1(S)CO (racemic) | – | 13.1 | Non-toxic | –
CN1C(=O)C23CCCN2C(=O)C1(CO)SS3 (racemic) | – | 5.2 | Non-toxic | inactive
CN1C(=O)C23CCCN2C(=O)C1(CO)SSS3 (racemic) | – | 5.3 | Non-toxic | inactive
CN1C(=O)[C@@]23C[C@]4([C@]56C[C@@]78SS[C@@](CO)(C(=O)N7[C@H]5Nc5ccccc56)N(C)C8=O)c5ccccc5N[C@@H]4N2C(=O)[C@]1(CO)SS3 [CHAETOCIN] | – | 7.2 | – | –
